# Experimental data reported in ChEMBL document CHEMBL1629492 (Eur J Med Chem, 2010).
# Columns and labels:
# [1] = molecular target: T1, Alpha-1D adrenergic receptor (Rattus norvegicus) (UniProt P23944); settings: Wistar, Thoracic aorta
# T1 sequence (whole entry): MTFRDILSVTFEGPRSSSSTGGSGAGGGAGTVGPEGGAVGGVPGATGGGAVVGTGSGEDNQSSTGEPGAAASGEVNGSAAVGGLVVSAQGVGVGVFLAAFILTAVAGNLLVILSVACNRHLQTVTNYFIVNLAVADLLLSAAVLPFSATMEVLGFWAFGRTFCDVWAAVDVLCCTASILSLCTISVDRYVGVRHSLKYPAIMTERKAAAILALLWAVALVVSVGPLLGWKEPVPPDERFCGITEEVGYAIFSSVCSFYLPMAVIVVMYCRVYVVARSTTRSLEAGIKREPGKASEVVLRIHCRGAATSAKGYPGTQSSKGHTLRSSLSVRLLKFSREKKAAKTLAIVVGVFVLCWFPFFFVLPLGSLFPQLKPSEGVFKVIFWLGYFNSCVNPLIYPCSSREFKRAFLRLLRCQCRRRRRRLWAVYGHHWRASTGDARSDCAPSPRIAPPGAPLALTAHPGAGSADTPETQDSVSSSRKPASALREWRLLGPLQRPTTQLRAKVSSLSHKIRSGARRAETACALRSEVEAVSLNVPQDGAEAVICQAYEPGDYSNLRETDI
# [2] = molecular target: T2, Alpha-1B adrenergic receptor (Homo sapiens, UniProt P35368); assay: Displacement of [3H]prazosin from human Alpha-1B adrenoceptor expressed in CHO cells; format: cell-based
# T2 sequence (P35368 whole entry): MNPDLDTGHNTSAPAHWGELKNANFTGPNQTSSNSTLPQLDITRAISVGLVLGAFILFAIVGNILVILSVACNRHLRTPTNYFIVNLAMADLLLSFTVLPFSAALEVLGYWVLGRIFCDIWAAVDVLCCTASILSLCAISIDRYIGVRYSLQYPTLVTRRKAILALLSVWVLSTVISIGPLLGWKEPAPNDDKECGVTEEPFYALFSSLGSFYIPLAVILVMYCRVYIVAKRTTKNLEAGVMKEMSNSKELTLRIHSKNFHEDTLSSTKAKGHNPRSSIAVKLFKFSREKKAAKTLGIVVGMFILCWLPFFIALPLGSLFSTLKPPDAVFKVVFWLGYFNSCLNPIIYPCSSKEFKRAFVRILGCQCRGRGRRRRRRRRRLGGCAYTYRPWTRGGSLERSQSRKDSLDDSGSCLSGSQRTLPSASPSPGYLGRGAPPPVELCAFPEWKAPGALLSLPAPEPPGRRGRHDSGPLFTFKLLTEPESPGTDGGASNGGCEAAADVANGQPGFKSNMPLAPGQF
# Method in brief: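 Membranes ([…], as printed) from CHO cells stably expressing the cloned human α1b subtype were incubated with 0.1–0.4 nM [³H]prazosin and competitor (1 pM up to the top concentration) in 50 mM Tris-HCl, pH 7.4, for 30 min at 25 °C. Non-specific binding was defined with phentolamine, and incubations ended by filtration. Ki was derived from IC50 by Cheng–Prusoff. Reported as pKi from 2–3 triplicate experiments.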
# [3] = molecular target: T3, Alpha-1D adrenergic receptor (Homo sapiens, UniProt P25100); assay: Displacement of [3H]prazosin from human Alpha-1D adrenoceptor expressed in CHO cells; format: cell-based
# T3 sequence (P25100 whole entry): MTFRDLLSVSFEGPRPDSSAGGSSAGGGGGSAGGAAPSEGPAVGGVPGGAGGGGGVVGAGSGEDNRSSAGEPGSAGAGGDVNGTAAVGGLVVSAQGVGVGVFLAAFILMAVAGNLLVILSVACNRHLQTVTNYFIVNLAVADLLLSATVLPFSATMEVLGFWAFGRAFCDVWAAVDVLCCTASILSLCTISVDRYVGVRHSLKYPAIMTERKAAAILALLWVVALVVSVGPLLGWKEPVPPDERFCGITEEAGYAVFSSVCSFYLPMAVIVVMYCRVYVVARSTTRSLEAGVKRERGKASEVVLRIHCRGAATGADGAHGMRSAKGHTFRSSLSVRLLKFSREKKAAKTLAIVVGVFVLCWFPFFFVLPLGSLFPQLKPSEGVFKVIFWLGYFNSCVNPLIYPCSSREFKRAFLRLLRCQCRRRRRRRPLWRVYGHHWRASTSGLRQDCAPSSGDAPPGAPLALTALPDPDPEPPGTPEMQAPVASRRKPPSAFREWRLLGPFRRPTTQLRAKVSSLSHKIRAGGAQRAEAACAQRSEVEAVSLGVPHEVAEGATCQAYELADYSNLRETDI
# Method in brief: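 Membranes ([…], as printed) from CHO cells stably expressing the cloned human α1d subtype were incubated with 0.1–0.4 nM [³H]prazosin and competing drug (1 pM upward) in 50 mM Tris-HCl, pH 7.4, for 30 min at 25 °C. Phentolamine defined non-specific binding. IC50 was converted to Ki by Cheng–Prusoff. Reported as pKi from 2–3 triplicate experiments.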
# [4] = molecular target: T4, Alpha-1B adrenergic receptor (Rattus norvegicus) (UniProt P15823); assay: Antagonist activity at Alpha-1B adrenoceptor in Wistar rat spleen assessed as phenylephrine induced contractions after 30 mins; format: functional, tissue-based
# T4 sequence (whole entry): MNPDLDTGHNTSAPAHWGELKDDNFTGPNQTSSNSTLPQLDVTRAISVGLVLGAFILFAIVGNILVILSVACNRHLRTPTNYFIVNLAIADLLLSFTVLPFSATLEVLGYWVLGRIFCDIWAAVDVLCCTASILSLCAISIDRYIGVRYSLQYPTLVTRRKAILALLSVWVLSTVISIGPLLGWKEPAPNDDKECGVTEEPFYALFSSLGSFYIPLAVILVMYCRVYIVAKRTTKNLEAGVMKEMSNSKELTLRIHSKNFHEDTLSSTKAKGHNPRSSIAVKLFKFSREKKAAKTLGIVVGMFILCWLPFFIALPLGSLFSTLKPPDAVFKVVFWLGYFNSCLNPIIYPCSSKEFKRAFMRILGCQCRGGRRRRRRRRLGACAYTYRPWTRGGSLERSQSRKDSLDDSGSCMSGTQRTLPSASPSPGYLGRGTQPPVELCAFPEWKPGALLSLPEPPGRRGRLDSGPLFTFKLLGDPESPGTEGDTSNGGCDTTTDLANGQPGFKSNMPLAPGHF
# Method in brief: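 Spleen strips from male Wistar rats (275–300 g) were set up in a 20 mL bath of physiological salt solution (pH 7.4, 37 °C, 95% O2/5% CO2) under 1 g tension and equilibrated 2 h. Two cumulative phenylephrine curves were run, each followed by 30 min washing, then 30 min incubation with vehicle or antagonist before a third curve. Values are Schild pA2, or pKB where slopes were nonparallel; 4–6 experiments.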
# [5] = molecular target: T5, Alpha-1A adrenergic receptor (Rattus norvegicus) (UniProt P43140); assay: Antagonist activity at alpha1A adrenoceptor in Wistar rat vas deferens assessed as noradrenaline induced contractions after 30 mins; format: functional, tissue-based
# T5 sequence (whole entry): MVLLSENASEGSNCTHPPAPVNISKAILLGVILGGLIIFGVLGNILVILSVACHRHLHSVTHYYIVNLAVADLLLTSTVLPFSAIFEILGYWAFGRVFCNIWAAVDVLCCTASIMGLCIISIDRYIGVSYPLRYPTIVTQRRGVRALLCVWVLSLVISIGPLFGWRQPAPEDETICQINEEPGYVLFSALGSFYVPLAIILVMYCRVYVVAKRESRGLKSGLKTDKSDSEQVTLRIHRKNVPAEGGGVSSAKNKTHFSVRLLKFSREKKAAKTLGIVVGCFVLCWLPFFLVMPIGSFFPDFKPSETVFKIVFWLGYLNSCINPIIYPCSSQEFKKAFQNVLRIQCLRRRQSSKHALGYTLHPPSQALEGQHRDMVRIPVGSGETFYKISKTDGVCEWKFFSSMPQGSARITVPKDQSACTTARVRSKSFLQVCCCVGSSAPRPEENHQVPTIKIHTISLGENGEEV
# Method in brief: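 Prostatic portions (2 cm) of vas deferens from male Wistar rats (275–300 g) were held under 0.35 g tension in Tyrode solution at 37 °C with cocaine present. Tissues were equilibrated 45 min, primed twice with noradrenaline, then given a cumulative isotonic noradrenaline curve.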
structure (smiles),measurement,setting,value
CCOc1ccccc1OCCN[C@H](C)Cc1ccc(OC)c(S(N)(=O)=O)c1 [TAMSULOSIN],pKb,[1],10
same,Ki,[2],631 pM
same,Ki,[3],100 pM
same,pKb,[4],9.3
same,pKb,[5],9.46
